ChEMBL document CHEMBL1143835, “Antipropionibacterial activity of BAL19403, a novel macrolide antibiotic” (2007)
Values after ≈ are worked out from the molar mass of the structure shown.

What was measured:
[1] = system: Propionibacterium granulosum; experiment: Antibacterial activity against drug-resistant Propionibacterium granulosum NCTC-11865 after 48 hrs by broth microdilution method; assay type: functional; settings: Cutibacterium granulosum, NCTC-11865, 48 h
Procedure, shortened: (§1)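 Broth microdilution MIC in Wilkins-Chalgren broth without lysed horse blood, following CLSI anaerobe guidelines. Plates were held in anaerobic jars with atmosphere generators (O2 <0.1% by 2.5 h, CO2 >15% by 24 h) at 35 to 37°C for 48 h. Growth was read with an illuminated plate reader and magnifying mirror.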

[2] = system: Corynebacterium jeikeium; experiment: Antibacterial activity against Corynebacterium jeikeium after 48 hrs by broth microdilution method; assay type: functional
Procedure, shortened: (§2)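 Broth microdilution per CLSI in cation-adjusted Mueller-Hinton broth supplemented with 0.5% (vol/vol) Tween 80. Plates incubated at 35°C in ambient air for 44 to 48 h, then read visually. MICs in μg/ml; a geometric mean MIC was calculated across the corynebacterial strains.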

[3] = system: Cutibacterium acnes; experiment: Antibacterial activity against drug-resistant Propionibacterium acnes SW11 after 48 hrs by broth microdilution method; assay type: functional; procedure, shortened: as §1
[4] = system: Cutibacterium acnes; experiment: Antibacterial activity against drug-resistant Propionibacterium acnes SW3CD after 72 hrs; assay type: functional
Procedure, shortened: (§3)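 MBC for P. acnes followed MIC assays by standard methodology. Samples were plated on Wilkins-Chalgren agar, incubated anaerobically in GENbox jars at 35 to 37°C, and examined for growth after 72 h.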

[5] = system: Cutibacterium acnes; experiment: Antibacterial activity against drug-resistant Propionibacterium acnes SW10 after 48 hrs by broth microdilution method; assay type: functional; procedure, shortened: as §1
[6] = system: Cutibacterium acnes; experiment: Antibacterial activity against drug-resistant Propionibacterium acnes P401:5 after 48 hrs by broth microdilution method; assay type: functional; procedure, shortened: as §1
[7] = system: Cutibacterium acnes; experiment: Antibacterial activity against drug-resistant Propionibacterium acnes FG7E after 48 hrs by broth microdilution method; assay type: functional; procedure, shortened: as §1
[8] = system: Cutibacterium acnes; experiment: Antibacterial activity against drug-resistant Propionibacterium acnes P429:1 (SC) after 48 hrs by broth microdilution method; assay type: functional; procedure, shortened: as §1
[9] = system: Cutibacterium acnes; experiment: Antibacterial activity against drug-resistant Propionibacterium acnes SW101CDA after 48 hrs by broth microdilution method; assay type: functional; procedure, shortened: as §1
[10] = system: Streptococcus pyogenes; experiment: Antibacterial activity against Streptococcus pyogenes after 20 to 24 hrs by broth microdilution method
[11] = system: Cutibacterium acnes; experiment: Antibacterial activity against drug-resistant Propionibacterium acnes SW101T after 48 hrs by broth microdilution method; assay type: functional; procedure, shortened: as §1
[12] = system: Staphylococcus aureus; experiment: Antibacterial activity against methicillin-resistant Staphylococcus aureus after 20 to 24 hrs by broth microdilution method
[13] = system: Cutibacterium acnes; experiment: MBC/MIC ratio of Propionibacterium acnes GE4E; assay type: functional
Procedure, shortened: (§4)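 MIC by CLSI broth microdilution in Wilkins-Chalgren broth in anaerobic jars (O2 <0.1%, CO2 >15%), read after 48 h at 35–37°C on an illuminated plate reader. For MBC, samples were plated onto Wilkins-Chalgren agar and incubated anaerobically for 72 h at 35–37°C before growth was scored.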

[14] = system: Corynebacterium amycolatum; experiment: Antibacterial activity against Corynebacterium amycolatum after 48 hrs by broth microdilution method; assay type: functional; procedure, shortened: as §2
[15] = system: Cutibacterium acnes; experiment: Antibacterial activity against drug-resistant Propionibacterium acnes GE46EB after 48 hrs by broth microdilution method; assay type: functional; procedure, shortened: as §1
[16] = system: Cutibacterium acnes; experiment: Antibacterial activity against drug-resistant Propionibacterium acnes D-04/97 after 48 hrs by broth microdilution method; assay type: functional; procedure, shortened: as §1
[17] = system: Staphylococcus aureus; experiment: Antibacterial activity against borderline oxacillin-resistant Staphylococcus aureus after 20 to 24 hrs by broth microdilution method
[18] = system: Cutibacterium acnes; experiment: Antibacterial activity against drug-resistant Propionibacterium acnes GE4E after 72 hrs; assay type: functional; procedure, shortened: as §3
[19] = system: Cutibacterium acnes; experiment: Antibacterial activity against drug-resistant Propionibacterium acnes EG7NS after 48 hrs by broth microdilution method; assay type: functional; procedure, shortened: as §1
[20] = system: Corynebacterium minutissimum; experiment: Antibacterial activity against Corynebacterium minutissimum after 48 hrs by broth microdilution method; assay type: functional; procedure, shortened: as §2
[21] = system: Cutibacterium acnes; experiment: MBC/MIC ratio of Propionibacterium acnes EG7NS; assay type: functional; procedure, shortened: as §4
[22] = system: Cutibacterium acnes; experiment: Antibacterial activity against drug-resistant Propionibacterium acnes P429:1 (BC) after 48 hrs by broth microdilution method; assay type: functional; procedure, shortened: as §1
[23] = system: Cutibacterium acnes; experiment: Antibacterial activity against drug-resistant Propionibacterium acnes P95 after 48 hrs by broth microdilution method; assay type: functional; procedure, shortened: as §1
[24] = system: Cutibacterium acnes; experiment: Antibacterial activity against drug-resistant Propionibacterium acnes P95 after 72 hrs; assay type: functional; procedure, shortened: as §3
[25] = system: Cutibacterium acnes; experiment: Antibacterial activity against drug-resistant Propionibacterium acnes P322:2 after 48 hrs by broth microdilution method; assay type: functional; procedure, shortened: as §1
[26] = system: Cutibacterium acnes; experiment: Antibacterial activity against drug-resistant Propionibacterium acnes SW26 after 48 hrs by broth microdilution method; assay type: functional; procedure, shortened: as §1
[27] = system: Cutibacterium acnes; experiment: MBC/MIC ratio of Propionibacterium acnes SW3CD; assay type: functional; procedure, shortened: as §4
[28] = system: Corynebacterium diphtheriae; experiment: Antibacterial activity against Corynebacterium diphtheriae after 48 hrs by broth microdilution method; assay type: functional; procedure, shortened: as §2
[29] = Antibacterial activity against Streptococcus dysgalactiae subsp. dysgalactiae after 48 hrs by broth microdilution method; assay type: functional
[30] = system: Cutibacterium acnes; experiment: Antibacterial activity against drug-resistant Propionibacterium acnes EG13NS after 48 hrs by broth microdilution method; assay type: functional; procedure, shortened: as §1
[31] = system: Staphylococcus epidermidis; experiment: Antibacterial activity against Staphylococcus epidermidis after 48 hrs by broth microdilution method; assay type: functional
[32] = system: Cutibacterium acnes; experiment: MBC/MIC ratio of Propionibacterium acnes P95; assay type: functional; procedure, shortened: as §4
[33] = system: Cutibacterium acnes; experiment: Antibacterial activity against drug-resistant Propionibacterium acnes SW54EA after 48 hrs by broth microdilution method; assay type: functional; procedure, shortened: as §1
[34] = system: Streptococcus equi subsp. zooepidemicus; experiment: Antibacterial activity against Streptococcus equi subsp. zooepidemicus after 48 hrs by broth microdilution method; assay type: functional
[35] = system: Cutibacterium acnes; experiment: Antibacterial activity against drug-resistant Propionibacterium acnes OK8/97 after 48 hrs by broth microdilution method; assay type: functional; procedure, shortened: as §1
[36] = system: Cutibacterium acnes; experiment: Antibacterial activity against drug-resistant Propionibacterium acnes SW3CD after 48 hrs by broth microdilution method; assay type: functional; procedure, shortened: as §1
[37] = system: Cutibacterium acnes; experiment: Antibacterial activity against drug-resistant Propionibacterium acnes GE4E after 48 hrs by broth microdilution method; assay type: functional; procedure, shortened: as §1
[38] = system: Cutibacterium acnes; experiment: Antibacterial activity against drug-resistant Propionibacterium acnes SW16 after 48 hrs by broth microdilution method; assay type: functional; procedure, shortened: as §1
[39] = system: Cutibacterium acnes; experiment: Antibacterial activity against drug-resistant Propionibacterium acnes SW17 after 48 hrs by broth microdilution method; assay type: functional; procedure, shortened: as §1
[40] = system: Staphylococcus aureus; experiment: Antibacterial activity against methicillin-susceptible Staphylococcus aureus after 48 hrs by broth microdilution method; assay type: functional
[41] = system: Cutibacterium acnes; experiment: MBC/MIC ratio of Propionibacterium acnes SW101T; assay type: functional; procedure, shortened: as §4
[42] = system: Propionibacterium granulosum; experiment: Antibacterial activity against drug-resistant Propionibacterium granulosum QK6/92 after 48 hrs by broth microdilution method
[43] = system: Cutibacterium acnes; experiment: Antibacterial activity against drug-resistant Propionibacterium acnes EG7NS after 72 hrs; assay type: functional; procedure, shortened: as §3
[44] = system: Cutibacterium acnes; experiment: Antibacterial activity against drug-resistant Propionibacterium acnes SW101T after 72 hrs; assay type: functional; procedure, shortened: as §3
[45] = system: Cutibacterium acnes; experiment: Antibacterial activity against drug-resistant Propionibacterium acnes EG3NS after 48 hrs by broth microdilution method; assay type: functional; procedure, shortened: as §1
[46] = system: Cutibacterium acnes; experiment: Antibacterial activity against drug-resistant Propionibacterium acnes SP64E after 48 hrs by broth microdilution method; assay type: functional; procedure, shortened: as §1
[47] = system: Cutibacterium acnes; experiment: Antibacterial activity against drug-resistant Propionibacterium acnes P:413 after 48 hrs by broth microdilution method; assay type: functional; procedure, shortened: as §1
[48] = system: Cutibacterium acnes; experiment: Antibacterial activity against drug-resistant Propionibacterium acnes P425:1 after 48 hrs by broth microdilution method; assay type: functional; procedure, shortened: as §1

Structure (SMILES): CN(C)[C@@H]1C(O)=C(C(N)=O)C(=O)[C@@]2(O)C(O)=C3C(=O)c4c(O)cccc4[C@@](C)(O)[C@H]3C[C@@H]12 [TETRACYCLINE]
- MIC [1]: 0.5 µg/mL (≈ 1.13 µM)
- MIC [2]: 5.16 µg/mL (≈ 11.6 µM)
- MIC [3]: 2 µg/mL (≈ 4.5 µM)
- MBC [4]: > 32 µg/mL
- MIC [5]: 0.5 µg/mL (≈ 1.13 µM)
- MIC [6]: 32 µg/mL (≈ 72 µM)
- MIC [7]: 32 µg/mL (≈ 72 µM)
- MIC [8]: ≥ 32 µg/mL
- MIC [9]: ≤ 0.06 µg/mL
- MIC [10]: 3.25 µg/mL (≈ 7.31 µM)
- MIC [11]: 32 µg/mL (≈ 72 µM)
- MIC [12]: 3.17 µg/mL (≈ 7.13 µM)
- Ratio [13]: >16
- MIC [14]: 5.16 µg/mL (≈ 11.6 µM)
- MIC [15]: 1 µg/mL (≈ 2.25 µM)
- MIC [16]: 1 µg/mL (≈ 2.25 µM)
- MIC [17]: 3.17 µg/mL (≈ 7.13 µM)
- MBC [18]: > 32 µg/mL
- MIC [19]: ≤ 0.06 µg/mL
- MIC [20]: 5.16 µg/mL (≈ 11.6 µM)
- Ratio [21]: >=533
- MIC [22]: 1 µg/mL (≈ 2.25 µM)
- MIC [23]: 0.5 µg/mL (≈ 1.13 µM)
- MBC [24]: 32 µg/mL (≈ 72 µM)
- MIC [25]: 32 µg/mL (≈ 72 µM)
- MIC [26]: 0.5 µg/mL (≈ 1.13 µM)
- Ratio [27]: >32
- MIC [28]: 5.16 µg/mL (≈ 11.6 µM)
- MIC [29]: 4.58 µg/mL (≈ 10.3 µM)
- MIC [30]: 1 µg/mL (≈ 2.25 µM)
- MIC [31]: 7.55 µg/mL (≈ 17 µM)
- Ratio [32]: >64
- MIC [33]: 0.5 µg/mL (≈ 1.13 µM)
- MIC [34]: 8 µg/mL (≈ 18 µM)
- MIC [35]: 0.5 µg/mL (≈ 1.13 µM)
- MIC [36]: 1 µg/mL (≈ 2.25 µM)
- MIC [37]: 2 µg/mL (≈ 4.5 µM)
- MIC [38]: 0.25 µg/mL (≈ 0.563 µM)
- MIC [39]: 0.25 µg/mL (≈ 0.563 µM)
- MIC [40]: 3.17 µg/mL (≈ 7.13 µM)
- Ratio [41]: >1
- MIC [42]: 1 µg/mL (≈ 2.25 µM)
- MBC [43]: > 32 µg/mL
- MBC [44]: > 32 µg/mL
- MIC [45]: 0.5 µg/mL (≈ 1.13 µM)
- MIC [46]: 1 µg/mL (≈ 2.25 µM)
- MIC [47]: 16 µg/mL (≈ 36 µM)
- MIC [48]: 16 µg/mL (≈ 36 µM)
